Drawing on PubChem BioAssay AID1296 (Columbia University Molecular Screening Center, 2008), this text covers activation and normalized cell count for 15 molecules.

In all, about 130,000 compounds went through this assay and about 1,000 (0.77%) were called active. Inconclusive results (about 1%) are left out. This is one part of a sample in which actives are shown more often than they occur.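 How the source made its calls: active means activation at 2 µM above a set limit, confirmed on inspection of the cell images; inconclusive means above the set limit but not confirmed on image inspection; inactive means the rest.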

A short description of this assay: insulin gene promoter stimulation in islet cells – imaging, TRM-6 cells, eGFP reporter, cell count, primary screen (AID 1296).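 On activation: share of cells whose green reporter signal exceeds an intensity cutoff.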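 On normalized cell count: cells counted after 48 h compound exposure.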 The note with it: at 2 µM; activation: stronger effect = higher value; normalized cell count: measured here: cell count (toxicity). In outline:
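Test system: human fetal islet-derived TRM-6 cells with tamoxifen-inducible insulin promoter–eGFP reporter; schedule: overnight tamoxifen, then two-day compound incubation at 37 °C; measured by: high-content imaging of fixed cells with Hoechst nuclear stain; evaluation: percent cells above green-intensity threshold, converted to percent activation versus plate controls; control set: stimulated and unstimulated wells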
On to `CC[N+]1(C)CCCC(OC(=O)C(O)(c2ccccc2)c2ccccc2)C1` (stereo not given), for which the activation is 295% (active) and the normalized cell count amounted to 82%.

For `COC(=O)CN1C(=O)C2(C(C(=O)OC)=C(N)Oc3ccccc32)C2=C1CC(C)(C)CC2=O` (stereo not given), the activation was -6.67% (inactive) and the normalized cell count was found to be 84.7%.

As to `CC(=O)c1c(O)n(C2CCCCCC2)c(=O)[nH]c1=O`, the activation is 146% (active) and the normalized cell count was 160%.

As for `CC(=O)c1ccc(OC(NC(=O)Cc2ccccc2)C(Cl)(Cl)Cl)cc1` (stereo not given), the activation is 6.45% (inactive) and the normalized cell count was determined as 137%.

Take `CCOCCc1c(O)[nH]c(=S)[nH]c1=O`: the activation is 0% (inactive) and the normalized cell count turned out to be 137%.

For `CC1=CC(=Cc2sc3ccccc3[n+]2C)C=C(C)O1`, the activation was 456% (active) and the normalized cell count came out at 88.8%.

As to `O=C(COc1ccc2ccccc2c1)N1CCN(Cc2ccncc2)CC1`, the activation is 1.82% (inactive) and the normalized cell count amounted to 106%.

Take `CCOC(=O)c1c(-c2ccccc2)oc2ccc(OC(=O)N(C)C)cc12`: the activation was -72.7% (inactive) and the normalized cell count was 171%.

Consider `Cc1ccc(N2C(=O)NC(=O)C(CCc3ccncc3)(Cc3cccc(Cl)c3Cl)C2=O)cc1` (stereo not given), for which the activation was 169% (inactive) and the normalized cell count turned out to be 113%.

Take `CC(=O)c1c(C)n(C(C)C)c2ccc(O)cc12`: the activation is 269% (inactive) and the normalized cell count was 65.5%.

`O=C(CN1CCCC1=O)NCCc1ccccc1`: the activation is -2.56% (inactive) and the normalized cell count stood at 176%.

On to `O=C(COC(=O)c1ccccc1)Nc1ccc(Cl)cc1C(=O)c1ccccc1`, for which the activation is -3.33% (inactive) and the normalized cell count is 106%.

Turning to `Cc1nn(Cc2ccccc2Cl)c(Cl)c1C(=O)OC(C(=O)NC(N)=O)C(C)C` (stereo not given), the activation was 6.67% (inactive) and the normalized cell count worked out at 71.1%.

Regarding `O=[N+]([O-])c1ccc(C2C3C(c4ccccc4)=NC4(CCCCC4)N32)cc1` (stereo not given), the activation is -4.54% (inactive) and the normalized cell count came out at 112%.

In the case of `C[N+]1(C)CCOC(O)(c2ccc(-c3ccc(C4(O)C[N+](C)(C)CCO4)cc3)cc2)C1` (stereo not given), the activation is -9.52% (inactive) and the normalized cell count was 86.4%.
